Bioassay records from PubChem BioAssay.
MPTP block: blocks calcium-induced mitochondrial swelling | AID 602449 | 360,000 tested, 1.4% active | isolated mouse mitochondria, Ca2+ swelling absorbance, 30 min | inhibition, % at 10 µM;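 active = inhibition of 50% or more, scaled per plate between neutral and stimulator controls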;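 note: 0% = DMSO wells given calcium and 100% = 1 mM EGTA wells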
procasp7 counter: counter-screen: procaspase-7 (human) activation. P55210. activation, % at 8.5 µM. recombinant procaspase-7, Ac-DEVD-pNA absorbance 405 nm; D23A/D198A/D206A triple mutant, cannot self-cleave; scale: DMSO 0, 5 µM enzyme 100. 330,000 tested, 0.093% active;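 active = percent activation above the screen-wide mean plus 3 SD, cut at about 25% in these data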
Target sequence (P55210 whole entry D23A/D198A/D206A): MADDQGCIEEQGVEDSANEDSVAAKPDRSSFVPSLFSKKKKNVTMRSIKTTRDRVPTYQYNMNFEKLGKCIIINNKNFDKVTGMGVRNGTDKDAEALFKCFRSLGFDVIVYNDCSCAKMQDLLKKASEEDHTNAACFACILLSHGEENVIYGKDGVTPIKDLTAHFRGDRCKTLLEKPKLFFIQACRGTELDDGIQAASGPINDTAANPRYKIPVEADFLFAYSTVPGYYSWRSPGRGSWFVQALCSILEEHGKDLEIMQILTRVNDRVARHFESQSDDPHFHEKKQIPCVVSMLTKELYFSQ
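Material: Procaspase-7 triple mutant (PC-7 D3A) | Quantity: 2 µM procaspase-7 mutant as dispensed | Reagent: DEVD-pNA substrate | Times: 1 h preincubation, 2 h reaction | Technique: 405 nm absorbance of p-nitroaniline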
proCasp3 act: activates human procaspase-3; P42574; recombinant procaspase-3 D3A, Ac-DEVD-pNA absorbance 405 nm; activation, % at 8.5 µM; 330,000 tested, 0.11% active; AID 463141;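 active = activation above the mean of all tested compounds plus 3 SD, cut at about 21% in these data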;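 note: 0% = DMSO alone and 100% = DMSO wells spiked with extra 5 µM PC-3 D3A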
Target sequence (P42574 whole entry D9A/D28A/D175A): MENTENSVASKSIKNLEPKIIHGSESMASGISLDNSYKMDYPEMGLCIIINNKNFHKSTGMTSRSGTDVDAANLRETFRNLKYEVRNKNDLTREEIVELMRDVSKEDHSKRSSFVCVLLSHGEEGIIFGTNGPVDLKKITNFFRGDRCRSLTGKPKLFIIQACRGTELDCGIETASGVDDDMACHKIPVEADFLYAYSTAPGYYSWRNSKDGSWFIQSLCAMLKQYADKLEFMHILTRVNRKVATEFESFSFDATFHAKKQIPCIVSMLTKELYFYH
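Test system: Procaspase-3 D3A mutant; medium: Zinc-free HEPES/NaCl buffer with 0.01% Triton X-100 at pH 7.4; reagent: DEVD-pNA substrate; doses: one concentration, 8.5 µM nominal, 0.8% DMSO; times: 1 h preincubation plus 2 h reaction at 25 °C; signal: Epi-absorbance at 405 nm of released p-nitroaniline, 0 and 120 min; replicates: singlicate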
aDG glyco up: increases alpha dystroglycan glycosylation; Pro5-aDG cells, alpha-DG glycosylation AlphaScreen (IIH6); 0% Pro5, 100% B10-LARGE cell signal; activation, % at 10 µM; 360,000 tested, 0.22% active; AID 624168;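 active = activation of at least 8% versus controls, or a plate z-score of at least 8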;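 note: Pro5 are CHO cells carrying HIG-tagged alpha-DG that lacks glycosylation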
GRIN3A LBD mod: NR3A (human) ligand-binding domain modulation; NR3A LBD differential scanning fluorimetry, Tm shift; 0% = protein alone, 100% = glycine-bound protein; Tm shift relative to glycine control, % at 25 µM; 340,000 tested, 2.5% active;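 active = melting temperature shift of at least 10% of the positive control shift, at one fixed dose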
The depositor's hits bear a star; · = no result given. Only some compounds are listed: those with a hit (about 3.7% of all), similar ones and a draw of the others.

SMILES | MPTP block | procasp7 counter | proCasp3 act | aDG glyco up | GRIN3A LBD mod
O=C1[C@H]2[C@@H](c3ccc(Cl)cc3)N3C(=O)N(c4cccc(F)c4)C(=O)[C@@]3(Cc3ccc(Cl)cc3)[C@H]2C(=O)N1C1CCCCC1 | 1 | -4 | 2 | 2 | 14*
COc1cc(OC)cc(C(=O)Nc2nc3ccc(S(C)(=O)=O)cc3s2)c1 | 3 | 10 | -6 | -1 | -27
O=C(Nc1nccs1)c1ccc(-c2ccc(F)cc2)o1 | 1 | -4 | 7 | 0 | -17
C[C@@H]1CN([C@@H](C)CO)C(=O)Cc2cc(NC(=O)Nc3ccc(F)cc3)ccc2O[C@@H]1CN(C)Cc1ccc(Cl)c(Cl)c1 | 3 | -1 | -7 | 3 | 18*
COc1ccc(-c2csc(/C(C#N)=C\c3ccc(OC)c([N+](=O)[O-])c3)n2)cc1 | 1 | -1 | 2 | 0 | 33*
CCC(Oc1ccccc1)C(=O)Nc1ccccc1C(=O)N1CCCCC1 (configuration not stated) | -1 | -2 | -1 | 0 | 10
CC1CCCC(C)N1C(=O)CSc1nnnn1-c1cccc2c1CCCC2 (configuration not stated) | -2 | 11 | 1 | 0 | -1
O=C(Nc1ccccc1)c1ccc(-c2ccc(Br)cc2)o1 | 28 | 15 | 4 | 0 | 19*
Cc1cccc(Nc2nnc(SCC(=O)Nc3ccc(C(=O)O)cc3)s2)c1 | 0 | 4 | -5 | 0 | -4
COc1cccc(NC(=O)COc2ccc(Br)c(C)c2)c1 | -1 | 0 | 3 | 0 | -6
CS(=O)(=O)Nc1ccc(C(=O)Nc2cccc([N+](=O)[O-])c2)cc1 | 1 | 2 | -4 | 0 | 21*
CCCCCCn1c(-c2ccco2)nc2oc3cc(OC)ccc3c(=O)c2c1=O | 23 | -1 | 1 | 0 | 33*
Cc1ccc(F)c(S(=O)(=O)NC(=O)C2(C)CCN2C(=O)CC2CCCCC2)c1 (configuration not stated) | 0 | · | · | 0 | ·
Cc1ccc(-c2c(C(=O)N/N=C/c3c[nH]c4ccccc34)nnn2-c2nonc2N)cc1 | 0 | -1 | 10 | 0 | 26*
CCCNC(=O)c1c(O)c2cccc3c2n(c1=O)CCC3 | 0 | · | · | 0 | 1
N=C(N)c1ccc(N=Nc2c(O)ccc3c2[nH]c2ccccc23)cc1 | 5 | · | · | -1 | 29*
CC(=O)Nc1ccc(NC(=O)c2cc(-c3ccc(C)cc3O)n[nH]2)cc1 | 1 | 8 | 0 | 0 | 30*
O=C(N/N=C/c1c[nH]c2ccc(Br)cc12)c1ccn(Cc2ccc(Cl)cc2Cl)n1 | -3 | -6 | -1 | 0 | 17*
CCc1nnc(NC(=O)c2c(-c3ccccc3)noc2C)s1 | -2 | -11 | 2 | 0 | -1
COc1ccc(C)cc1NC(=O)C1CCCN(S(=O)(=O)c2ccc3[nH]c(=O)ccc3c2)C1 (configuration not stated) | 1 | 5 | -1 | 0 | 15*
COc1ccc(Nc2nc3ccccc3s2)cc1 | 2 | 0 | 2 | 0 | 29*
O=C(O)c1ccccc1C(=O)Nc1ccc(Nc2ccc([N+](=O)[O-])cc2[N+](=O)[O-])cc1 | 1 | -5 | -2 | 0 | 10*
COc1cc([C@@H]2c3cc4c(cc3[C@@H](O)[C@H]3COC(=O)[C@H]23)OCO4)cc(OC)c1O[Si](C)(C)C(C)(C)C | 3 | -2 | 9 | 0 | 11*
N=c1n(CCO)c2ccccc2n1Cc1ccccc1Cl | 1 | 9 | -14 | 0 | 2
Cc1ccc2nc(N/N=C/c3ccccc3F)nc(-c3ccccc3)c2c1 | 18 | -3 | 3 | 0 | 13*
SMILES | MPTP block | procasp7 counter | proCasp3 act | aDG glyco up | GRIN3A LBD mod
CCCOC(=O)c1ccc(Oc2c(-c3ccc(OCC)cc3O)n[nH]c2C)cc1 | 16 | -1 | 3 | 0 | 30*
c1ccc(C[C@H]2COc3c4ccccc4nn32)cc1 | -2 | · | · | 0 | ·
Clc1ccc2[nH]c3c(c2c1)CCc1cn[nH]c1-3 | 13 | 1 | 1 | 0 | 18*
O=C(COc1coc(CN2CCN(c3ccccc3F)CC2)cc1=O)NC1CCCC1 | 0 | 6 | 6 | 0 | 2
CC(=O)Nc1ccc(S(=O)(=O)N2CCN(S(=O)(=O)c3ccc(NC(C)=O)cc3)CC2)cc1 | -1 | · | · | 0 | -1
Cn1nc(C(F)(F)F)c(-c2ccc(Br)cc2)c1NC(=O)c1ccco1 | 7 | 2 | -9 | 0 | 0
CCOC(=O)C(NC(=O)CCC(=O)Nc1ccc(S(N)(=O)=O)cc1)C(O)c1ccccc1 (configuration not stated) | · | · | · | · | 13*
COc1ccc(NC(=O)O/N=C/c2ccncc2)cc1 | -2 | -2 | -1 | 0 | -4
O=C(N/C(=C/c1cccnc1)C(=O)N1CCOCC1)c1ccccc1Br | 1 | -4 | 2 | 1 | 0
CC1CC(C)CN(S(=O)(=O)CCNC(=O)c2ccccc2)C1 (configuration not stated) | -1 | 1 | 4 | 0 | 1
O=C(N/N=C/c1c[nH]c2ccccc12)c1ccc2c(c1)OCCO2 | 1 | 10 | 12 | 0 | 11*
Nc1nc(SCc2ccccc2)c2ncn(C3CCCO3)c2n1 (configuration not stated) | -2 | · | · | 0 | -1
O=C(CSCc1c(F)cccc1Cl)NCc1cccnc1 | 1 | 4 | 8 | 0 | 12*
CCOC(=O)c1nnc(-c2ccccc2)nc1Oc1ccc(Cl)cc1 | 2 | 14 | 2 | 0 | 11*
O=C(Nc1cccc(Cl)c1)c1nc[nH]c1C(=O)NCCCCNC(=O)c1[nH]cnc1C(=O)Nc1cccc(Cl)c1 | 0 | 2 | -1 | 0 | -1
O=C(Nc1ccccc1F)c1ccc(OCc2ccccc2)cc1 | 2 | -1 | 2 | 0 | 17*
O=C(Nc1ccc2c(c1)OCO2)N1CCN(c2ccccc2Cl)CC1 | -1 | -38 | -11 | 0 | 27*
O=C1NC(=S)S/C1=C\c1ccc2ccccc2c1 | 44 | -5 | 0 | 0 | -1
O=C(Cc1cccs1)Nc1cccc(C(=O)Nc2ccc(C(=O)O)cc2)c1 | -2 | 0 | 3 | 0 | 23*
CCOC(=O)c1ccc(-c2c(-c3ccccc3OC)oc3ccccc23)cc1F | 2 | -2 | 14 | 0 | 1
Cc1cc(Br)c(NC(=O)c2c(-c3c(Cl)cccc3Cl)noc2C)c(Br)c1 | 1 | 6 | -1 | 0 | 12*
COc1ccc(-n2c(=S)[nH]c3cc(C(=O)Nc4ccc(C)c(F)c4)ccc3c2=O)c(OC)c1 | 3 | 2 | 2 | 0 | 13*
O=C(COc1ccccc1[N+](=O)[O-])NCCC1=CCCCC1 | 1 | 6 | 1 | 0 | 11*
N#Cc1c(N)[nH]c(C(=O)c2ccccc2)c1-c1ccccc1Br | -2 | · | · | 0 | ·
CCCC(=O)NNC(=O)CCC(=O)NCc1ccccc1 | -2 | 2 | -3 | 0 | 0
O=C(N/N=C/c1c[nH]c2ccccc12)c1sc2ccccc2c1Cl | 0 | -2 | -18 | 0 | 35*
NC(=O)c1ccc(NC(=O)COC(=O)/C=C/c2ccc3c(c2)OCO3)cc1 | 2 | -3 | 3 | 0 | -2
